# Source: PubChem (several laboratories)
# An excerpt weighted towards active compounds, which were near 6% of everything screened.
# F-actin modifier – modifiers of F-actin cytoskeleton organization, primary screen, imaging, HUVEC, phalloidin staining, high-content imaging; HUVEC TNFa F-actin phalloidin imaging; inhibition, % at 2 µM; hit rate 0.18% among 91,000; AID 836, 2007;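 active = inhibition above the batch mean plus 3 SD and confirmed as a hit by visual image inspection, cut at about 30% in these data, passing the limit was not always enough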
# H69AR inhibit – proliferation blockers of H69AR lung cancer cells, primary screen, cell-based, human, 86K library; H69AR lung tumor viability, ATP luminescence, 72 h; active compounds read low; viability, % at 10 µM; hit rate 6% among 85,000;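 active = viability at or below 40%; inactive = viability above 40%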;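 note: multidrug resistant small cell line overexpressing MRP-1 efflux transporter; 100% = mean luminescence of untreated control wells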
# Fibroblast inh – antiproliferative effect on LL 47 fibroblasts – human, LL 47 cells, CellTiter-Glo luminescence, primary screen. AID 719, 2007. viability, % at 10 µM. LL 47 human lung fibroblast viability, ATP luminescence; active compounds read low. hit rate 1.1% among 85,000;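 active = viability at or below 50% in the single dose screen; inactive = viability above 50%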;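 note: compound exposure lasted 72 h before the ATP readout; 100% = median luminescence of untreated cell-only wells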
#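 Material: human LL 47 lung fibroblast cells; quantity: 1,150 cells/well; medium: IMEM plus 15% FBS; doses: 0.1% DMSO in all compound wells; timing: overnight attachment after seeding, then 72 h compound exposure at 37 °C; detection: CellTiter-Glo luminescence; measure: % viability of median cell-only signal; controls: cell-only wells, no compound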
# Pyk2 oligo antag – antagonists of Pyk2 self-association, primary screen, Q293 cells, FERM NanoBiT luminescence, HTS; z-score (the deposit names both 25 µM and 10 µM); Protein-tyrosine kinase 2-beta (Homo sapiens), Q14289; active compounds read low; hit rate 0.83% among 99,000; AID 1347419, 2020;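 active = Z-score of -3 or lower, scaled per plate to the spread of control and sample wells; inactive = z-score above -3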;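 note: negative z-score means lost luminescence so less FERM oligomerization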
# Target sequence (Q14289 whole entry, looked up): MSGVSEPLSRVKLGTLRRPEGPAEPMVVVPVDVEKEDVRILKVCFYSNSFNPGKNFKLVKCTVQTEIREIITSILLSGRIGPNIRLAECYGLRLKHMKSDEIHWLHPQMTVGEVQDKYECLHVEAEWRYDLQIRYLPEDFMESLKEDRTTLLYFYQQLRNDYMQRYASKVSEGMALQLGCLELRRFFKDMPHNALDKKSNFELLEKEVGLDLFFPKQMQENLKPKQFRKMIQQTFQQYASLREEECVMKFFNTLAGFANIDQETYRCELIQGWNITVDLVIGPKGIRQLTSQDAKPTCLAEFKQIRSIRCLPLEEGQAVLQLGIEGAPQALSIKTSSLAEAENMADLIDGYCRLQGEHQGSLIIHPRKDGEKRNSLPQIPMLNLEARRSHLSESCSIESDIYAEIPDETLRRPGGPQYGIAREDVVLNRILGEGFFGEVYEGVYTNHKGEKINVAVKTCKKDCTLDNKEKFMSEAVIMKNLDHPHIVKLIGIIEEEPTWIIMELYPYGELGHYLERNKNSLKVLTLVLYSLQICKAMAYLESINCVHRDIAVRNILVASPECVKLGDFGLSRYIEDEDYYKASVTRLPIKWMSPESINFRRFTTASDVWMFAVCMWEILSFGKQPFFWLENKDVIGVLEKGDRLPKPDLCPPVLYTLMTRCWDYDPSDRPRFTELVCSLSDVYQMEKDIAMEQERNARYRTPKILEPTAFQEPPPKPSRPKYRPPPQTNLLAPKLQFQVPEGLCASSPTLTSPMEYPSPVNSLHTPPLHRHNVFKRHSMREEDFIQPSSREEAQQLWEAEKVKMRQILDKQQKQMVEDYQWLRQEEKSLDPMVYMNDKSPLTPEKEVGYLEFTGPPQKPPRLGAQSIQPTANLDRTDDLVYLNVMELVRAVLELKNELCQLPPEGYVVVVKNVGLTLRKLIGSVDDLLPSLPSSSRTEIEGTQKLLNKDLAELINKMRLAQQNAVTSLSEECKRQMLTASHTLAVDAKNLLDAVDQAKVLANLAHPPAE
# HUVEC prolif 384 – inhibitors of HUVEC proliferation, primary screen, cell-based, 384-well | CellTiter-Glo luminescence, 72 h; active compounds read low | viability, % at 10 µM (by protocol) | hit rate 1.1% among 86,000 | AID 648, 2007;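 active = viability at or below 30%; inactive = viability above 30%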;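 note: 100% = median luminescence of DMSO-only cell control wells on each plate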
# Jurkat viability – cytotoxicity toward Jurkat T cells, primary screen, cytotoxicity control, cell-based, Jurkat E6.1, 60K MLSMR library; Jurkat E6.1 viability, ATP luminescence, 48 h; inhibition, % at 4 µM; hit rate 1.2% among 56,000; AID 463, 2006;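 active = inhibition above the mean inhibition of all tested compounds plus 3 SD, cut at about 28% in these data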
# * hit, by the source's call; . = no result given.
SMILES,F-actin modifier,H69AR inhibit,Fibroblast inh,Pyk2 oligo antag,HUVEC prolif 384,Jurkat viability
CCN1C(=O)CC(C(=O)O)SC1=Nc1ccc(OC)cc1 (centres undefined),43,100,104,-0.17,102,0
CN(C)S(=O)(=O)c1ccc2nc(NC(=O)c3cccnc3)sc2c1,9,89,96,1.2,86,7
COc1ccc2[nH]c(C)c(C(=O)CN3CCN(C(=O)c4ccco4)CC3)c2c1,15,.,.,0.35,.,.
O=C(CN(Cc1ccccc1Cl)C(=O)c1ccc(CN2CCOCC2)o1)NCC1CCCO1 (centres undefined),30,91,103,0.12,105,.
Cc1nc(CSc2nc3[nH]ncc3c(=O)n2-c2ccccc2)cs1,16,73,95,-0.51,105,6
CC1=C(C#N)c2nc(N)c(C#N)c(C)c2/C1=C\c1ccccc1,.,1.6*,8.1*,.,13*,1
CC1c2[nH]c3ccccc3c2CCN1C(=O)Nc1ccccc1 (centres undefined),7,25*,99,-1.4,82,-1
COCCCNC(=O)c1ccc(Cn2c(=O)c3ccccc3n(Cc3cc(C)ccc3C)c2=O)cc1,3,39*,89,-1.2,58,.
COc1ccc(CC(=O)Nc2ccc(-c3noc(-c4cc(OC)c(OC)c(OC)c4)n3)cc2)cc1,11,21*,98,1.5,57,.
Cc1cc(C(=O)NCc2ccco2)cs1,.,95,96,0.27,104,1
CCc1c(C)sc(NC(=O)Cn2nc(C(F)(F)F)c3c2CCCC3)c1C#N,-24,.,.,0.67,.,.
CCOn1c(=O)c(-c2cc3ccccc3o2)[n+]([O-])c2ccccc21,-11,51,86,-0.16,81,0
CCOC(=O)c1nnc(-c2cccs2)nc1Oc1ccc(Cl)cc1,2,52,94,0.34,76,.
COc1ccc(C2c3c(ncn(CCN4CCOCC4)c3=N)Oc3ccc4ccccc4c32)cc1 (centres undefined),2,1.3*,71,-2.6,29*,.
CN(/N=C/c1cccs1)c1cc(=O)n(C)c(=O)[nH]1,-2,94,104,0.54,15*,.
O=C1CCCN1CN(C(=O)c1ccccc1)c1ccc(F)cc1,0,78,100,0.11,93,-1
COC1(OC)C(/C=C/c2ccc(C)cc2)C(C#N)(C#N)C1(OC)OC (centres undefined),18,12*,55,-1.1,87,.
COC(=O)C1CCN(C(=O)COC(=O)CC(NC(N)=O)c2ccc(Cl)cc2)CC1 (centres undefined),.,97,95,0.61,93,-6
O=C(OCC(=O)N1CCN(C(=O)c2ccco2)CC1)c1cc(-c2ccc(Cl)c(Cl)c2Cl)nc2ccccc12,2,0.9*,104,0.03,6.3*,.
Cc1c(Cl)cccc1-n1c(SCC(=O)NCc2cccs2)nnc1-c1ccncc1,-14,83,102,0,103,.
Cc1nc2ccccc2nc1N1CCOCC1,-16,99,94,-0.28,97,.
Cc1ccc2nc(/C(C#N)=N/O)[nH]c2c1,8,80,96,0.5,94,-3
COc1ccccc1N=c1oc2cc(O)ccc2cc1C(N)=O,4,.,.,-0.75,.,43*
COc1ccc(/C=C/C(=O)c2ccccc2O)cc1CN1CCOCC1,2,.,.,-0.55,.,.
COc1ccc(C(c2nnnn2C2CCCCC2)N2CCN(c3ccc(OC)cc3)CC2)cc1 (centres undefined),-8,89,94,-2.3,101,4
SMILES,F-actin modifier,H69AR inhibit,Fibroblast inh,Pyk2 oligo antag,HUVEC prolif 384,Jurkat viability
N#Cc1c(-c2ccc(Cl)cc2)ccn2nc(C3CCCCC3)nc12,8,31*,86,0.21,94,.
O=C(COC(=O)c1ccncc1)Nc1cc(Cl)c(Cl)cc1Cl,11,91,101,.,104,.
Cc1ccc(OCCN2CCN(C(=O)CCC(=O)Nc3nnc(C(C)C)s3)CC2)cc1,-7,92,95,1.9,94,55*
CC(=O)c1cc2c(cc1NS(=O)(=O)c1ccc(C)cc1)OCCO2,-13,18*,81,-1.4,60,76*
Cc1cc(C)c(O)c(-c2cc(C(=O)Nc3ccc(S(=O)(=O)N4CCOCC4)cc3)[nH]n2)c1,13,9.2*,41*,-3.2*,36,22
CCOc1ccccc1-c1cc(-c2ccc(OC)cc2)nc2c1c(=O)n(C)c(=O)n2C,.,21*,94,0.97,84,5
O=C1C(Cl)=C(N2CCCCCC2)C(=O)N1c1ccccc1,13,102,.,0.15,97,9
NC(=O)CN1CCN(C(=O)Nc2ccccc2)CC1,.,96,98,.,101,-6
CCOc1cc(N2CCOCC2)c(OCC)cc1NC(=O)COC(=O)c1cc(C)oc1C,7,38*,95,2.5,93,-7
Cc1ccc2cc(C#N)c(NCCNC(=O)C3CC3)nc2c1C,6,93,102,-0.15,96,7
Cc1ccc2[nH]c3c(N4CCCCCC4)ncnc3c2c1,-15,41,78,.,32*,.
CN1CCN(/C=N/C2=C(C#N)C(c3ccccc3)C3=C(CC(C)(C)CC3=O)O2)CC1 (centres undefined),-6,39*,92,-0.87,86,.
Cc1ccc(NCCC(=O)c2ccc(Br)cc2)cc1,4,.,.,1.1,.,.
CCc1ccc(NC2=NC(C(=O)NC3CCCCC3)CC(=O)N2)cc1 (centres undefined),6,87,105,-0.13,94,7
Cc1cc(=O)[nH]c(SCC(=O)C23CC4CC(CC(C4)C2)C3)c1C#N,-30,18*,101,-2.2,77,3
O=C(NC1=NCCS1)C1CC2CCC1C2 (centres undefined),35,63,94,1.2,106,-2
CC(=O)NC1=NN(C(C)=O)C(C)(c2cccs2)S1 (centres undefined),4,28*,57,-1.2,76,.
CCS(=O)(=O)CCSc1nc2ccccc2s1,-4,93,98,0.33,87,1
c1ccc(CCCNc2ncnc3nc[nH]c23)cc1,.,85,93,.,88,0
Clc1ccc(CCNc2ncnc3nc[nH]c23)cc1,-10,.,.,.,.,35*
Cc1cccc(Cn2nnc3c2C(=O)c2ccccc2C3=O)c1,-20,13*,70,-1,3.4*,.
COc1ccc2c(c1)c(CCN1C(=O)c3ccccc3C1=O)cn2C(=O)c1ccco1,12,50,80,1.2,26*,1
Cc1ccccc1/C(N)=N/OC(=O)/C=C/c1ccccc1,.,8.9*,83,0.31,93,.
